# Assay results as given in PubChem BioAssay.
# Activity calls are given as the source filed them. Cut-off read from the data, not from the text of the source, unless noted: active = inhibition above about 30%; inactive = the rest.
# Tests used:
# [1] = Her2 expression decrease, cell viability multiplex – SKBR3 breast tumor cells, AlphaScreen, ATP viability, primary screen (AID 461;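 active = Her2 level under about 52% in both replicate screens, with viability over 70% of control, limit read from the data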;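 for Her2 level: lower value means less Her2 protein in the cells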;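 for viability: percent of carrier control wells set as 100% viability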); details: SKBR3 Her2 protein level, 18-24 h, measured here: SKBR3 viability, ATP luminescence, at 10 µM
# [2] = target: Receptor tyrosine-protein kinase erbB-2 (Homo sapiens) (UniProt P04626); test: as above; details: 18-24 h, at 10 µM, stronger effect = lower value
# Chain of Receptor tyrosine-protein kinase erbB-2 (Homo sapiens) (P04626 whole entry, looked up): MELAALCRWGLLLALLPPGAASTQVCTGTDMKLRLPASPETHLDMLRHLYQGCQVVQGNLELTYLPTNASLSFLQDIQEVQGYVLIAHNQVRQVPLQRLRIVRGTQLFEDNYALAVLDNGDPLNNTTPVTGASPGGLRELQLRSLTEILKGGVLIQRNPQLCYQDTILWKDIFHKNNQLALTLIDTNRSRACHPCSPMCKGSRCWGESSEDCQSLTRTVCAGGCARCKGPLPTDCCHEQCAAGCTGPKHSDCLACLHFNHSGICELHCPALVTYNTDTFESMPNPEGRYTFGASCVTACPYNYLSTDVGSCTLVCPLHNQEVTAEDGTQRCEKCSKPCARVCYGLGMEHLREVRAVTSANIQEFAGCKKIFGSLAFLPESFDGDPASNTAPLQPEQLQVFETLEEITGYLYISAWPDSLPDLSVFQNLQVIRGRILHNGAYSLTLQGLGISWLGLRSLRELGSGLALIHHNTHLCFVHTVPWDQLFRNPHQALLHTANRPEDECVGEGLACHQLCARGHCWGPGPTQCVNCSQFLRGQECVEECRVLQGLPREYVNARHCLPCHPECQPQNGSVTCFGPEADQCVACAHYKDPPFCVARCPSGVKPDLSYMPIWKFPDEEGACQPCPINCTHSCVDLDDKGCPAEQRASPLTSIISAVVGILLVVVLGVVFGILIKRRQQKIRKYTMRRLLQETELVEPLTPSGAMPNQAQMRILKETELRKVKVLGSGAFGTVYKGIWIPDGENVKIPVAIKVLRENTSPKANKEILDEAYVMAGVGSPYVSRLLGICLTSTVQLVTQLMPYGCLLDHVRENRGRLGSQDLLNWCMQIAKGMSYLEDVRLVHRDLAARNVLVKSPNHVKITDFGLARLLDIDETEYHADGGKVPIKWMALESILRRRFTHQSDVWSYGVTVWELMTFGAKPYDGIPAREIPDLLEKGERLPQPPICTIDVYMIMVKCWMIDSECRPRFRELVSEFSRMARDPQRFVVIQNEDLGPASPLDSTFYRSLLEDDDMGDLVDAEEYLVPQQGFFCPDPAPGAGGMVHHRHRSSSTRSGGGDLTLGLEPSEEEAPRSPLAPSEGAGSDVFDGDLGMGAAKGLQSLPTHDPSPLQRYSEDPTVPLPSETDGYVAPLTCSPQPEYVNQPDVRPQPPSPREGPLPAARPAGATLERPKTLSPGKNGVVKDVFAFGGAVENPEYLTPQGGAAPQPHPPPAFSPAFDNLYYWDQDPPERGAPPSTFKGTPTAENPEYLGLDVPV
# [3] = reduced viability of SK-BR-3 breast cancer cells – cell-based, 24 h, human, pilot screen (AID 572;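 active = viability at or below 10% of carrier control in both of two separate runs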;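 note: compound exposure lasted between 18 and 24 h rather than exactly 24 h; 100% = carrier-treated control wells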); details: SK-BR-3 viability, CellTiter-Glo luminescence, at 10 µM, stronger effect = lower value
# [4] = HUVEC growth inhibition – cell-based, human, primary screen (AID 575;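 active = viability at or below 30% in both replicate assays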;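 note: 100% = median of untreated cell wells with 0.1% DMSO on each plate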); details: HUVEC proliferation, CellTiter-Glo luminescence, 72 h; at 10 µM; stronger effect = lower value
# Outline: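 Material: primary human umbilical vein endothelial cells / Schedule: 72 h exposure, 37 °C, 5% CO2, 30 min RT equilibration / Signal: ATP-based CellTiter-Glo luminescent read / Read-out basis: percent of median DMSO-control luminescence / Control set: 32 DMSO-only cell-control wells (high), 32 MePR drug-control wells (low) per plate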
# [5] = H69AR cell proliferation blockers – human, duplicate replicates, primary screen (AID 580;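 active = viability at or under a set limit in both replicates, limit being median viability minus 3 SD, cut at about 48% in these data, passing the limit was not always enough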;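 note: 100% = mean luminescence of untreated wells and 0% = no signal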); details: H69AR lung tumor cells viability, ATP luminescence, 72 h; at 10 µM; stronger effect = lower value
# [6] = MRP1 drug-resistance reversers in H69AR cells – cell-based, doxorubicin co-treatment, pilot screen (AID 601;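 active = viability loss from added drug above about 55%, and viability with drug at most 40%, in both replicates, limit read from the data, passing the limit was not always enough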); details: CellTiter-Glo, 72 h, at 10 µM; for differential viability (reversal): stronger effect = higher value
# [7] = yeast transport mutant growth inhibition pilot in 384-well plates, post-Golgi transport modulator project (AID 636; in the data active = inhibition above about 31%); details: absorbance 615 nm, about 18 h, stronger effect = higher value
# [8] = growth suppression of yeast trafficking mutant, preliminary HTS, modulators of trafficking downstream of Golgi apparatus project, 1536-format plate, OD 615 nm (AID 637); details: yeast transport mutant growth, absorbance 615 nm, 18 h; stronger effect = higher value
# [9] = H69AR cells + 2 uM doxorubicin, measured here: viability with 2 uM doxorubicin, stronger effect = lower value
# [10] = H69AR cells, compound alone cytotoxicity
SMILES,viability [1] [%],Her2 level [2],viability [3],viability [4],viability [5],differential viability (reversal) ([6]; H69AR cells + 2 uM doxorubicin),"viability [6, 9] [%]","viability [6, 10] [%]",inhibition [7],inhibition [8]
CCOC(=O)Nc1ccc2c(c1)N(C(=O)CN(CC)CC)c1ccccc1C=C2,87.5,93% (inactive),87.5% (inactive),97.3% (inactive),91.4% (inactive),8.63% (inactive),82.8,91.4,-4.61% (inactive),5.9% (inactive)
CC(C)c1cc(C(=O)NCc2ccco2)no1,101,99.5% (inactive),101% (inactive),84.3% (inactive),80.4% (inactive),5.93% (inactive),74.5,80.4,0.13% (inactive),-2.83% (inactive)
CN(c1ccccc1C(N)=O)S(=O)(=O)c1ccccc1,105,86% (inactive),105% (inactive),101% (inactive),92.7% (inactive),7.05% (inactive),85.7,92.7,-6.53% (inactive),-0.48% (inactive)
COCCn1nnnc1CN(CCCN1CCOCC1)Cc1cc2c(C)ccc(C)c2[nH]c1=O,85,124% (inactive),85% (inactive),98.5% (inactive),68.7% (inactive),-5.44% (inactive),74.1,68.7,4.55% (inactive),-7.33% (inactive)
Cc1nc(NCCNC(=O)c2ccco2)c2c(C)c(C)sc2n1,87.5,81% (inactive),87.5% (inactive),97.9% (inactive),86.5% (inactive),2.2% (inactive),84.3,86.5,-4.08% (inactive),0.91% (inactive)
CCC(C)c1ccc(NC(=O)c2cccnc2)cc1 (stereo not given),93,106% (inactive),93% (inactive),81.6% (inactive),92.5% (inactive),5.06% (inactive),87.4,92.5,-0.54% (inactive),-1.64% (inactive)
O=c1c2c(nc3nc(CCc4ccccc4)[nH]n13)CCC2,112,92% (inactive),112% (inactive),86.6% (inactive),91% (inactive),14% (inactive),77,91,-6% (inactive),0.16% (inactive)
COc1ccccc1N1CC(C(=O)Nc2cccc(C(=O)O)c2)CC1=O (stereo not given),98,103% (inactive),98% (inactive),95.4% (inactive),94.1% (inactive),-5.46% (inactive),99.6,94.1,3.07% (inactive),-7.58% (inactive)
Clc1ccccc1OCc1nn2c(-c3ccncc3)nnc2s1,114,75.5% (inactive),114% (inactive),78.6% (inactive),98.2% (inactive),5.55% (inactive),92.7,98.2,-5.95% (inactive),2.67% (inactive)
COc1ccccc1NC(=O)c1ccc(NC(=O)CSc2nnnn2C)cc1,92,96% (inactive),92% (inactive),84% (inactive),13.1% (active),-25.5% (inactive),38.7,13.1,-6% (inactive),-2.13% (inactive)
CC1Cc2nc(SCC(=O)Nc3ccc(F)cc3F)n(C)c(=O)c2S1 (stereo not given),90,100% (inactive),90% (inactive),102% (inactive),91.7% (inactive),-8.34% (inactive),100,91.7,-1.78% (inactive),2.7% (inactive)
Cc1cc2c(=O)n(Cc3ccco3)c(SCC(=O)NCc3ccco3)nc2s1,100,88% (inactive),100% (inactive),93.7% (inactive),81.2% (inactive),4.87% (inactive),76.4,81.2,-4% (inactive),1.9% (inactive)
COc1cc(-c2nnc(SCC(=O)c3ccc(C)cc3)o2)cc(OC)c1OC,90,97.5% (inactive),90% (inactive),64.8% (inactive),74.5% (inactive),-19.7% (inactive),94.2,74.5,-1.45% (inactive),0.16% (inactive)
CCOC(=O)c1[nH]c(=O)c2ccccc2c1O,106,94.5% (inactive),106% (inactive),95.8% (inactive),90.8% (inactive),-0.03% (inactive),90.8,90.8,-10% (inactive),-8.41% (inactive)
c1ccc(CCc2nc(-c3cccnc3)no2)cc1,86.5,73% (inactive),86.5% (inactive),108% (inactive),92.9% (inactive),1.11% (inactive),91.8,92.9,-4.27% (inactive),1.31% (inactive)
Cc1cc(O)c(C2(C(F)(F)F)NCCNC2=O)cc1C (stereo not given),100,96% (inactive),100% (inactive),99.5% (inactive),98.8% (inactive),7.08% (inactive),91.7,98.8,-4.61% (inactive),-0.32% (inactive)
COc1ccc(NC2c3ncccc3C(=O)N2Cc2ccccc2)c(OC)c1 (stereo not given),101,85.5% (inactive),101% (inactive),93.8% (inactive),95.8% (inactive),4.3% (inactive),91.5,95.8,-1.56% (inactive),1.75% (inactive)
CN(C(=O)COC(=O)C1CCN(S(=O)(=O)c2cccs2)CC1)C1CCS(=O)(=O)C1 (stereo not given),118,127% (inactive),118% (inactive),94.9% (inactive),99.8% (inactive),12.6% (inactive),87.2,99.8,-4.4% (inactive),-7.74% (inactive)
CCOC(=O)c1c(-c2cccs2)csc1NC(=O)CCCC(=O)O,110,87% (inactive),110% (inactive),78.3% (inactive),83.4% (inactive),1.06% (inactive),82.4,83.4,-5.79% (inactive),-3.27% (inactive)
Cc1oc(-c2ccccc2Cl)nc1CSCC(=O)N1CCCC1,72,86.5% (inactive),72% (inactive),79.4% (inactive),99.5% (inactive),14.6% (inactive),85,99.5,-0.93% (inactive),6.61% (inactive)
Cc1cccc(-c2cc3nc4c(c(N5CCC6(CC5)OCCO6)n3n2)CCCC4)c1,80.5,100% (inactive),80.5% (inactive),77.8% (inactive),83.9% (inactive),-9.12% (inactive),93,83.9,-2.13% (inactive),9.37% (inactive)
COc1cc(OC)c(C(=O)Nc2ccc(N(C)C)cc2)cc1OC,111,84.5% (inactive),111% (inactive),103% (inactive),89% (inactive),-4.37% (inactive),93.4,89,-1.84% (inactive),-1.9% (inactive)
CCNCC(O)COCC(O)CNCC (stereo not given),88.5,86% (inactive),88.5% (inactive),88.3% (inactive),99.7% (inactive),5.55% (inactive),94.2,99.7,-1.03% (inactive),-0.5% (inactive)
CCN(Cc1cc2cc(OC)ccc2[nH]c1=O)C(=O)c1ccncc1,89,100% (inactive),89% (inactive),97.8% (inactive),99.5% (inactive),-3.88% (inactive),103,99.5,-2.13% (inactive),9.05% (inactive)
CCC(C)(C(=O)NC1CCCCC1)N(CC1CCCO1)C(=O)c1ccccn1 (stereo not given),82,99% (inactive),82% (inactive),91.6% (inactive),89% (inactive),-1.55% (inactive),90.6,89,-0.26% (inactive),-1.15% (inactive)
Cc1ncoc1C(=O)Nc1ccccc1C(N)=O,104,101% (inactive),104% (inactive),106% (inactive),102% (inactive),16.3% (inactive),85.5,102,-6.08% (inactive),-1% (inactive)
Cc1ccc(S(=O)(=O)CC(=O)N2CCCCCC2)cc1,85.5,100% (inactive),85.5% (inactive),78.1% (inactive),92.7% (inactive),1.99% (inactive),90.7,92.7,-5% (inactive),-6.07% (inactive)
O=C(Nc1ccccc1C(=O)NCC1CCCO1)c1ccco1 (stereo not given),110,89% (inactive),110% (inactive),97.9% (inactive),98.7% (inactive),-1.63% (inactive),100,98.7,-1.71% (inactive),-5.71% (inactive)
